Screening results: PubChem, The Scripps Research Institute Molecular Screening Center
5HT1a antag – antagonists of human 5-HT1a serotonin receptor; AID 612; 62,000 tested, 0.68% active; P08908; CHO 5-HT1a Ga15 NFAT-bla reporter, antagonist mode; inhibition, % at 10 µM;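 active = inhibition above the mean of all tested compounds plus 3 SD, cut at about 43% in these data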;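 note: receptor stimulated by 5-CT agonist at 100 nM near EC80; beta-lactamase reporter measured by ratiometric fluorescence of a cleavable substrate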
Target sequence (P08908 whole entry, looked up): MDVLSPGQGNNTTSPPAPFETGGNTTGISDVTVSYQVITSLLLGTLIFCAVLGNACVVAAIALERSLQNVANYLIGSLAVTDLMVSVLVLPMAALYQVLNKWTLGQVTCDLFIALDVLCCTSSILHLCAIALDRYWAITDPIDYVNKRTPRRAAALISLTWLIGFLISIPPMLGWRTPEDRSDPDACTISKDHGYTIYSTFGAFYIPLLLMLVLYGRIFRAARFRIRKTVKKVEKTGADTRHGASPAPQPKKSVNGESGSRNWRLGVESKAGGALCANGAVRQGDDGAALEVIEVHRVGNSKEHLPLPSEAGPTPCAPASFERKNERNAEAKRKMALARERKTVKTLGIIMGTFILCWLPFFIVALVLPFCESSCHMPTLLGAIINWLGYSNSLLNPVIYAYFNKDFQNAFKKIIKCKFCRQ
HTR1E antagonist – blocks the human 5-HT1E serotonin receptor; P28566; 65,000 tested, 0.99% active; inhibition, % at 6 µM; CHO 5-HT1E Ga15 NFAT-bla reporter, FRET, antagonist;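 active = inhibition above a set limit, the mean inhibition across every tested compound plus 3 SD, cut at about 29% in these data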;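 note: signal is the 460 over 535 nm emission ratio of beta-lactamase substrate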
HTR1A agonist – activates the human 5-HT1a serotonin receptor; CHO 5-HT1a Ga15 NFAT-bla reporter, FRET ratio; 0% basal, 100% maximal reference agonist; 65,000 tested, 0.56% active; P08908; activation, % at 10 µM;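 active = activation above the screen-wide mean activation plus 3 SD, cut at about 19% in these data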
5HT1E ag – activates the human 5-HT1E serotonin receptor | activation, % at 6 µM | P28566 | 65,000 tested, 0.69% active | CHO 5-HT1E Ga15 NFAT-bla reporter, FRET; 0% DMSO wells, 100% control agonist wells;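 active = activation above a set limit, the screen-wide mean activation plus 3 SD, cut at about 8.5% in these data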
S1P3 ag – S1P3 (human) receptor agonism; Q99500; activation, % at 4.5 µM; S1P3 NFAT-BLA reporter cells, FRET ratio; relative to 1 µM S1P, basal subtracted; 60,000 tested, 0.1% active;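 active = activation above the screen-wide mean plus 3 SD, cut at about 4.5% in these data, passing the limit was not always enough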
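Assay system: CHO cells stably expressing human S1P3, Gα16 and NFAT-β-lactamase reporter. Timing: overnight plating, 4 h compound 37 °C, 2 h substrate RT. Signal: β-lactamase FRET emission ratio 460/535 nm. Measure: percent activation versus median 1 µM S1P response, basal-subtracted, per plate. Repeats: primary screen single test, confirmation screen in triplicate.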
S1P1 ag pot – S1P1 (human) agonism or agonism potentiation; P21453; S1P1 CRE-bla cells, forskolin, beta-lactamase FRET, potentiator mode; S1P1 agonist co-added at EC20, 2 nM; 100% = saturating reference agonist, 0% = basal; activation, % at 9.5 µM; 56,000 tested, 0.57% active; AID 449;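 active = activation above a cutoff set at the mean activation of all tested compounds plus 3 SD, cut at about 54% in these data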;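 note: forskolin at 4 µM as EC80 and the EC20 agonist is SEW2871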
Each line names hits and unclear results; the compound was inactive in the other large screens. The list is not random: actives were taken first. Their share in the collection is about 3%.

CN1C(=O)CC(N2CCN(CCN=CC3=C(O)CC(C)(C)CC3=O)CC2)C1=O (configuration not stated)	5HT1a antag 54.8
O=C(NCN1C(=O)C2C3C=CC(C3)C2C1=O)OC1CCCCC1 (configuration not stated)	none
COc1ccc(C(O)C(CN2CCOCC2)c2ccccc2)cc1F (configuration not stated)	none
CCSc1nc(N2CCOCC2)c2c(c1C#N)CCCC2	S1P3 ag 4.7
CN=Cc1sc2ccccc2c1O	none
CCOC(=O)c1ccccc1NC(=O)CSc1nnc(COc2ccccc2)n1CC	none
Clc1ccccc1OCc1nc(-c2ccncc2)no1	none (no result: S1P1 ag pot)
CCCS(=O)(=O)c1nnnn1-c1cccc(OC)c1	5HT1a antag 109, HTR1E antagonist 106, S1P1 ag pot 116
CCOC(=O)CCc1nn(C)c(=O)c2ccccc12	HTR1E antagonist 40 (no result: S1P3 ag, S1P1 ag pot)
COc1ccc(CNC(=O)C(OC(C)=O)c2ccccn2)cc1 (configuration not stated)	none
CCC(c1nnnn1Cc1ccc(F)cc1)N1CCN(C2CCCCC2)CC1 (configuration not stated)	5HT1a antag 47
N#CCCn1c2ccccc2c2nc3ccccc3nc21	HTR1E antagonist 38
O=C(CSCc1ccccc1)N1CCN(Cc2ccc3c(c2)OCO3)CC1	none
CCOC(=O)CSc1n[nH]c(-c2ccco2)n1	none
O=C(NCCc1c[nH]c2ccccc12)C1CCN(c2nnc(N3CCCC3=O)s2)CC1	5HT1E ag 46
CCOC(=O)CSc1nnc([C@H](Cc2ccccc2)NC(=O)OC(C)(C)C)o1	none
O=C1N(CN2CCC3(CC2)OCCO3)c2ccccc2C12OCCCO2	none
Nc1nc(-c2ccccc2)cc(-c2ccccc2O)n1	5HT1a antag 57
COc1ccc(S(=O)(=O)NCC(=O)N(CC(=O)NCC2CCCO2)c2cc(C)ccc2C)cc1 (configuration not stated)	none (no result: S1P3 ag, S1P1 ag pot)
COc1cccc(NC(=O)CSc2ncnc3c2oc2ccccc23)c1	HTR1E antagonist 31.2
O=C(CN(Cc1ccc(F)cc1)C(=O)CCC(=O)Nc1ccccn1)NCc1ccco1	none
CN1CCN(c2ccccc2NC(=O)c2ccc(Br)o2)CC1	5HT1E ag 13.4
Nc1c(C(=O)NCCN2CCOCC2)c2nc3ccccc3nc2n1CCc1ccccc1	HTR1A agonist 24, S1P3 ag 7.9
CCOC(=O)C1=C(N)n2c(s/c(=C\c3cccs3)c2=O)=C(C(=O)OCC)C1c1cccs1 (configuration not stated)	none
Clc1ccc(C2=Nn3c(nnc3-c3n[nH]c4c3CCC4)SC2)cc1	none
CC1CCOC2(O1)C(=O)N(CN1CCN(c3ccccc3F)CC1)c1ccccc12 (configuration not stated)	5HT1E ag 14
COC1Cc2ccccc2N(C(=O)N2CCN(CCO)CC2)c2ccccc21 (configuration not stated)	none
CCCn1c(NC(=O)c2cccc(S(=O)(=O)N3CCCC3)c2)nc2ccccc21	5HT1a antag 50, S1P1 ag pot 74
Cc1cc(O)ccc1Nc1nc2ccccc2nc1Nc1ccc(O)cc1C	none
CCCn1c2ccccc2c2nnc(SCC(=O)OC)nc21	HTR1E antagonist 30
COC(=O)c1cc(CC(=O)c2ccc(O)cc2O)c(C)o1	HTR1A agonist 284.3
CCn1c(SCc2ccc(C(=O)OC)o2)nc2sc3c(c2c1=O)CCCC3	5HT1E ag 9.3
CCOc1ccc(N(CC(=O)Nc2ccc(C)c(C)c2)S(=O)(=O)c2c(C)noc2C)cc1	none
Cc1c(=O)n(OCc2ccccc2F)c2ccccc2[n+]1[O-]	HTR1A agonist 25
COc1ccccc1N1CCN(C(=O)C2CC=CCC2C(=O)O)CC1 (configuration not stated)	5HT1E ag 49
O=C(CN1C(=O)NC2(CCCCCC2)C1=O)N1CCC(Cc2ccccc2)CC1	none
CCOC(=O)C1=C(N)c2ccccc2CC1C(C)C (configuration not stated)	none (no result: 5HT1a antag)
O=C(NC1CCCCC1)C(c1ccco1)N(Cc1cccs1)C(=O)Cn1nnc2ccccc21 (configuration not stated)	5HT1a antag 46.4
COc1ccc2c(c1)sc1nc(-c3ccccc3)cn12	5HT1a antag 64.6, HTR1E antagonist 75.0
O=C(CSc1nnc2c3cc(F)ccc3nc(-c3ccccc3)n12)N1CCOCC1	none
CC1Oc2ccccc2N(CC(=O)N2CCCc3ccccc32)C1=O (configuration not stated)	HTR1A agonist 41
